Experimental data gathered from unrelated publications.
Each line is one published result; the experiments were not run side by side.
SIGMAR1: Sigma non-opioid intracellular receptor 1 (SIGMAR1, Homo sapiens, UniProt Q99720)
Nectin-4: Nectin-4 (Homo sapiens, UniProt Q96NY8)
PFF0160c E182D: Dihydroorotate dehydrogenase (quinone), mitochondrial (PFF0160c, Plasmodium falciparum, UniProt Q08210, E182D)
PFF0160c: Dihydroorotate dehydrogenase (quinone), mitochondrial (PFF0160c, Plasmodium falciparum, UniProt Q08210)

Structure (SMILES) | target | test | endpoint | result
Cc1nccn1CC1CCc2c(c3ccccc3n2C)C1=O (stereo not drawn) | SIGMAR1 | ligand displacement, radioligand | Ki | 6510 nM
CCCC[C@@H]1NC(=O)[C@H](Cc2ccc(O)cc2)NC(=O)[C@@H]2CCCN2C(=O)[C@H](CC(=O)O)NC(=O)[C@H](C)NC(=O)[C@H](Cc2ccccc2)NC(=O)[C@@H]2CSCCC(=O)N3CN(CN(C3)C(=O)CCSC[C@@H](C(=O)N[C@@H](CNC(=O)CCOCCOCCOCCOCCOCCn3cc(CCC(=O)N[C@H]4CSCCC(=O)N5CN6CN(C5)C(=O)CCSC[C@H](NC(=O)[C@@H](CC(=O)O)NC(=O)[C@H](Cc5cccc7ccccc57)NC(=O)[C@@H]5CCCN5C4=O)C(=O)N[C@@H](CCSC)C(=O)N[C@@H](CCCCNC(=N)N)C(=O)N[C@@H](CC(=O)O)C(=O)N[C@@H](Cc4c[nH]c5ccccc45)C(=O)N[C@@H](CO)C(=O)N[C@@H]([C@@H](C)O)C(=O)N4CCC[C@H]4C(=O)N4C[C@H](O)C[C@H]4C(=O)N[C@@H](Cc4c[nH]c5ccccc45)C(=O)N[C@H](C(N)=O)CSCCC6=O)nn3)C(N)=O)NC1=O)C(=O)CCSC[C@H](NC(C)=O)C(=O)N[C@@H](CC(C)(C)C)C(=O)N1CCC[C@H]1C(=O)N[C@@H](CCC(=O)O)C(=O)N[C@H](C)C(=O)N1CCC[C@H]1C(=O)N[C@@H](Cc1ccc(O)cc1)C(=O)N2 | Nectin-4 | binding, SPR | Kd | 1.1 nM
Cc1cccc(C(=O)N2CCN(Cc3cccc(NC(=O)c4cccs4)c3)CC2)c1 | PFF0160c E182D | enzyme activity, inhibitor, absorbance | IC50 | 6.61 µM
COc1cc2c(cc1OC)CN(CCc1ccc(NC(=O)c3cc(OC)c(OC)cc3NC(=O)c3cnc4ccccc4c3)cc1)CC2 | SIGMAR1 | ligand displacement, radioligand | Ki | 472 nM
CCCC[C@@H]1NC(=O)[C@H](Cc2ccc(O)cc2)NC(=O)[C@@H]2CCCN2C(=O)[C@H](CC(=O)O)NC(=O)[C@H](C)NC(=O)[C@H](Cc2ccccc2)NC(=O)[C@@H]2CSCCC(=O)N3CN(CN(C3)C(=O)CCSC[C@@H](C(=O)N[C@@H](CNC(=O)CCc3cn(CCOCCOCCOCCN(CCOCCOCCOCCC(=O)N[C@H]4CSCCC(=O)N5CN6CN(C5)C(=O)CCSC[C@H](NC(=O)[C@@H](CC(=O)O)NC(=O)[C@H](Cc5cccc7ccccc57)NC(=O)[C@@H]5CCCN5C4=O)C(=O)N[C@@H](CCSC)C(=O)N[C@@H](CCCCNC(=N)N)C(=O)N[C@@H](CC(=O)O)C(=O)N[C@@H](Cc4c[nH]c5ccccc45)C(=O)N[C@@H](CO)C(=O)N[C@@H]([C@@H](C)O)C(=O)N4CCC[C@H]4C(=O)N4C[C@H](O)C[C@H]4C(=O)N[C@@H](Cc4c[nH]c5ccccc45)C(=O)N[C@H](C(N)=O)CSCCC6=O)CCOCCOCCOCCn4cc(CCC(=O)NC[C@H](NC(=O)[C@@H]5CSCCC(=O)N6CN7CN(C6)C(=O)CCSC[C@H](NC(=O)[C@H](Cc6ccc(O)cc6)NC(=O)[C@@H]6CCCN6C(=O)[C@@H](C)NC(=O)[C@H](CCC(=O)O)NC(=O)[C@@H]6CCCN6C(=O)[C@H](CC(C)(C)C)NC(=O)[C@@H](NC(C)=O)CSCCC7=O)C(=O)N[C@@H](Cc6ccccc6)C(=O)N[C@@H](C)C(=O)N[C@@H](CC(=O)O)C(=O)N6CCC[C@H]6C(=O)N[C@@H](Cc6ccc(O)cc6)C(=O)N[C@@H](CCCC)C(=O)N5)C(N)=O)nn4)nn3)C(N)=O)NC1=O)C(=O)CCSC[C@H](NC(C)=O)C(=O)N[C@@H](CC(C)(C)C)C(=O)N1CCC[C@H]1C(=O)N[C@@H](CCC(=O)O)C(=O)N[C@H](C)C(=O)N1CCC[C@H]1C(=O)N[C@@H](Cc1ccc(O)cc1)C(=O)N2 | Nectin-4 | binding, SPR | Kd | 3.7 nM
COc1cc2c(cc1OC)C(=O)C(CC1CCN(Cc3ccccc3)CC1)C2 (stereo not drawn) | SIGMAR1 | ligand displacement, radioligand | Ki | 19.1 nM
CCCC[C@@H]1NC(=O)[C@H](Cc2ccc(O)cc2)NC(=O)[C@@H]2CCCN2C(=O)[C@H](CC(=O)O)NC(=O)[C@H](C)NC(=O)[C@H](Cc2ccccc2)NC(=O)[C@@H]2CSCCC(=O)N3CN(CN(C3)C(=O)CCSCCC(=O)N[C@@H](CC(C)(C)C)C(=O)N3CCC[C@H]3C(=O)N[C@@H](CCC(=O)O)C(=O)N[C@H](CCCCNC(=O)CCc3cn(CCOCCOCCOCCOCCOCCC(=O)N[C@H]4CSCCC(=O)N5CN6CN(C5)C(=O)CCSC[C@H](NC(=O)[C@@H](CC(=O)O)NC(=O)[C@H](Cc5cccc7ccccc57)NC(=O)[C@@H]5CCCN5C4=O)C(=O)N[C@@H](CCSC)C(=O)N[C@@H](CCCCNC(=N)N)C(=O)N[C@@H](CC(=O)O)C(=O)N[C@@H](Cc4c[nH]c5ccccc45)C(=O)N[C@@H](CO)C(=O)N[C@@H]([C@@H](C)O)C(=O)N4CCC[C@H]4C(=O)N4C[C@H](O)C[C@H]4C(=O)N[C@@H](Cc4c[nH]c5ccccc45)C(=O)N[C@H](C(N)=O)CSCCC6=O)nn3)C(=O)N3CCC[C@H]3C(=O)N[C@@H](Cc3ccc(O)cc3)C(=O)N2)C(=O)CCSCCNC1=O | Nectin-4 | binding, SPR | Kd | 1 nM
COCC(C)n1c(SCC(=O)Nc2cc(C(F)(F)F)ccc2Cl)nc2ccccc2c1=O (stereo not drawn) | PFF0160c | enzyme activity, inhibitor, absorbance | IC50 | 0.626 µM
CCCC[C@@H]1NC(=O)[C@H](Cc2ccc(O)cc2)NC(=O)[C@@H]2CCCN2C(=O)[C@H](CC(=O)O)NC(=O)[C@H](C)NC(=O)[C@H](Cc2ccccc2)NC(=O)[C@@H]2CSCCC(=O)N3CN(CN(C3)C(=O)CCSC[C@@H](C(N)=O)NC1=O)C(=O)CCSCCC(=O)N[C@@H](CC(C)(C)C)C(=O)N1CCC[C@H]1C(=O)N[C@@H](CCC(=O)O)C(=O)N[C@H](CCCCNC(=O)CCc1cn(CCOCCOCCOCCN(CCOCCOCCOCCC(=O)N[C@H]3CSCCC(=O)N4CN5CN(C4)C(=O)CCSC[C@H](NC(=O)[C@@H](CC(=O)O)NC(=O)[C@H](Cc4cccc6ccccc46)NC(=O)[C@@H]4CCCN4C3=O)C(=O)N[C@@H](CCSC)C(=O)N[C@@H](CCCCNC(=N)N)C(=O)N[C@@H](CC(=O)O)C(=O)N[C@@H](Cc3c[nH]c4ccccc34)C(=O)N[C@@H](CO)C(=O)N[C@@H]([C@@H](C)O)C(=O)N3CCC[C@H]3C(=O)N3C[C@H](O)C[C@H]3C(=O)N[C@@H](Cc3c[nH]c4ccccc34)C(=O)N[C@H](C(N)=O)CSCCC5=O)CCOCCOCCOCCn3cc(CCC(=O)NCCCC[C@H]4NC(=O)[C@H](CCC(=O)O)NC(=O)[C@@H]5CCCN5C(=O)[C@H](CC(C)(C)C)NC(=O)CCSCCC(=O)N5CN6CN(C5)C(=O)CCSC[C@H](NC(=O)[C@H](Cc5ccc(O)cc5)NC(=O)[C@@H]5CCCN5C4=O)C(=O)N[C@@H](Cc4ccccc4)C(=O)N[C@@H](C)C(=O)N[C@@H](CC(=O)O)C(=O)N4CCC[C@H]4C(=O)N[C@@H](Cc4ccc(O)cc4)C(=O)N[C@@H](CCCC)C(=O)N[C@H](C(N)=O)CSCCC6=O)nn3)nn1)C(=O)N1CCC[C@H]1C(=O)N[C@@H](Cc1ccc(O)cc1)C(=O)N2 | Nectin-4 | binding, SPR | Kd | 2.3 nM
CCC(c1ccccc1)c1nn2c(-c3cccs3)nnc2s1 (stereo not drawn) | PFF0160c | enzyme activity, inhibitor, absorbance | IC50 | 0.158 µM
O=S(=O)(O)c1nc2ccccc2[nH]1 | racE (Bacillus subtilis, UniProt P94556) | enzyme activity, inhibitor, absorbance | IC50 | 128 µM
Fc1ccc([C@@H]2CCNC[C@H]2COc2ccc3c(c2)OCO3)cc1 | SIGMAR1 | ligand displacement, radioligand | Ki | 365 nM
CSc1nc2nc(C)c(Cc3cccc(C(F)(F)F)c3)c(C)n2n1 | PFF0160c E182D | enzyme activity, inhibitor, absorbance | IC50 | > 10 µM
Cc1cc2c(s1)Nc1ccccc1N=C2N1CCN(C)CC1 | SIGMAR1 | ligand displacement, radioligand | Ki | > 10000 nM
CCCC[C@@H]1NC(=O)[C@H](Cc2ccc(O)cc2)NC(=O)[C@@H]2CCCN2C(=O)[C@H](CC(=O)O)NC(=O)[C@H](C)NC(=O)[C@H](Cc2ccccc2)NC(=O)[C@@H]2CSCCC(=O)N3CN(CN(C3)C(=O)CCSC[C@H](NC(C)=O)C(=O)N[C@@H](CC(C)(C)C)C(=O)N[C@@H](CCC(=O)O)C(=O)N[C@@H](CCC(=O)O)C(=O)N[C@H](CCCCNC(=O)CCc3cn(CCOCCOCCOCCOCCOCCC(=O)N[C@H]4CSCCC(=O)N5CN6CN(C5)C(=O)CCSC[C@H](NC(=O)[C@@H](CC(=O)O)NC(=O)[C@H](Cc5cccc7ccccc57)NC(=O)[C@@H]5CCCN5C4=O)C(=O)N[C@@H](CCSC)C(=O)N[C@@H](CCCCNC(=N)N)C(=O)N[C@@H](CC(=O)O)C(=O)N[C@@H](Cc4c[nH]c5ccccc45)C(=O)N[C@@H](CO)C(=O)N[C@@H]([C@@H](C)O)C(=O)N4CCC[C@H]4C(=O)N4C[C@H](O)C[C@H]4C(=O)N[C@@H](Cc4c[nH]c5ccccc45)C(=O)N[C@H](C(N)=O)CSCCC6=O)nn3)C(=O)N3CCC[C@H]3C(=O)N[C@@H](Cc3ccc(O)cc3)C(=O)N2)C(=O)CCSC[C@@H](C(N)=O)NC1=O | Nectin-4 | binding, SPR | Kd | 1.7 nM
